Source: ChEMBL document CHEMBL4725476, “Fluorescent Probes for Ecto-5'-nucleotidase (CD73)” (ACS Med Chem Lett, 2020)
Activity calls are given as the source filed them. The rule behind the calls is not given here.

How the values were obtained:
MDA-MB-231 = experiment: Cytotoxicity against human MDA-MB-231 cells assessed as reduction in cell growth at 10000 nM incubated for 24 hrs by FACS analysis; type: cell-based; conditions: mda-mb-231, 24 h, 10 µM
A549 = experiment: Cytotoxicity against human A549 cells assessed as reduction in cell growth at 1000 nM incubated for 48 hrs by CCK8 assay; type: cell-based; conditions: a549, 48 h, 1 µM
Retina = experiment: Effect on C57BL/6 mouse retina with CD73-/- deficient incubated for 1 hr by microscopic analysis; type: ADME, tissue-based
How it was run: (§1)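 Eyeballs enucleated from wild-type and CD73 knockout mice (targeted gene disruption). Free-floating vibratome-cut eye sections costained with rabbit anti-rat CD73 and chicken anti-vimentin antibodies. Then incubated with fluorochrome-conjugated second-stage antibodies together with fluorescein-labeled inhibitor. Nuclei counterstained with DAPI; read by immunofluorescence microscopy.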

5'-nucleotidase [1] = molecular target: T1, 5'-nucleotidase (Homo sapiens, UniProt P21589); experiment: Inhibition of CD73 in human MDA-MB-231 cells incubated for 30 mins by anti-CD73 antibody and alexa flour 633 staining based confocal microscopy analysis; type: cell-based
T1 sequence (P21589 whole entry): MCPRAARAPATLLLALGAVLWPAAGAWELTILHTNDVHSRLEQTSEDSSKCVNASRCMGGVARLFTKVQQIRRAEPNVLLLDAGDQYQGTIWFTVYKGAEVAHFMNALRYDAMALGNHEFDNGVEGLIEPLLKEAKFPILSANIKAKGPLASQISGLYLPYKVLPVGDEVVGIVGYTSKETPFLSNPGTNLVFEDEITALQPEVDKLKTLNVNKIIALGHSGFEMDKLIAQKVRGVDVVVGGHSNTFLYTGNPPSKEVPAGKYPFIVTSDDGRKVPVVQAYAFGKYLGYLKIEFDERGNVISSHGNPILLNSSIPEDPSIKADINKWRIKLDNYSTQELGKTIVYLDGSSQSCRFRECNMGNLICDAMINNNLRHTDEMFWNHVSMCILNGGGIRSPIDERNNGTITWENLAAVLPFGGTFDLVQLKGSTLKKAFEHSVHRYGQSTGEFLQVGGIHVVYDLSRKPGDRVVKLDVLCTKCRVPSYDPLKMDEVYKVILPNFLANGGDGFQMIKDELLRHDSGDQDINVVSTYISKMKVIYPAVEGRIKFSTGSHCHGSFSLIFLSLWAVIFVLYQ
How it was run: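 MDA-MB-231 cells grown on cover slips were stained with rabbit anti-human CD73 antibody (h5NT-1L), then incubated with Alexa Fluor 633 goat anti-rabbit IgG secondary together with the fluorescein-labelled CD73 inhibitor. Nuclei were counterstained with DAPI. Cell-surface CD73 and probe binding were imaged by confocal microscopy.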

5'-nucleotidase [2] = molecular target: T1, 5'-nucleotidase; experiment: Inhibition of recombinant human C-terminal His-tagged CD73 (27 to 549 residues) expressed in Sf9 cells using [2,8-3H]-AMP as substrate incubated for 25 mins by scintillation counting method
How it was run: (§2)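 Radiometric CD73 assay using [3H]AMP substrate. Enzyme sources: human and rat recombinant soluble CD73 from Sf9 insect cells, or membrane preparations of MDA-MB-231 cells with native CD73. After incubation, unreacted [3H]AMP precipitated with lanthanum chloride and removed by filtration. [3H]adenosine in filtrate quantified by liquid scintillation counting. Full concentration-inhibition curves; Ki from IC50 via Cheng–Prusoff. Means ± SEM of 3 separate experiments.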

[3] = molecular target: T2, 5'-nucleotidase (Mus musculus) (UniProt Q61503); experiment: Inhibition of CD73 in C57BL/6 mouse retina incubated for 1 hr by microscopic analysis; type: tissue-based; how it was run: as §1
T2 sequence (whole entry): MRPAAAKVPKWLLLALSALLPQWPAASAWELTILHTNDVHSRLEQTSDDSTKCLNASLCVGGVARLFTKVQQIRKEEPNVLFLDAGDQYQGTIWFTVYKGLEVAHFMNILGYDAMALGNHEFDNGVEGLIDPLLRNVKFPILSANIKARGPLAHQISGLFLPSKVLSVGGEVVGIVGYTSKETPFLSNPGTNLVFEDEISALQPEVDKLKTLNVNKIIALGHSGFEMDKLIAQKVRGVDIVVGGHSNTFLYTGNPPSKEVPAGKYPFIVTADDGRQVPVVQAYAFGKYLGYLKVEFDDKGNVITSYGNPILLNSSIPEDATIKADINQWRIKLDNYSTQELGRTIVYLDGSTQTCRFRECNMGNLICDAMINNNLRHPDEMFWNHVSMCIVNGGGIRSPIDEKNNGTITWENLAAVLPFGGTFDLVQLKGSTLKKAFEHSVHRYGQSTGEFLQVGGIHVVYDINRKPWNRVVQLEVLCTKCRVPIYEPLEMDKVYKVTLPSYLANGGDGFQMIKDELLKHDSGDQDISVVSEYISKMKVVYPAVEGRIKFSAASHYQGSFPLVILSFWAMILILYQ

5'-nucleotidase [4] = molecular target: T3, 5'-nucleotidase (Rattus norvegicus, UniProt P21588); experiment: Inhibition of recombinant rat CD73 expressed in Sf9 cells using [2,8-3H]-AMP as substrate incubated for 25 mins by scintillation counting method; how it was run: as §2
T3 sequence (P21588 whole entry): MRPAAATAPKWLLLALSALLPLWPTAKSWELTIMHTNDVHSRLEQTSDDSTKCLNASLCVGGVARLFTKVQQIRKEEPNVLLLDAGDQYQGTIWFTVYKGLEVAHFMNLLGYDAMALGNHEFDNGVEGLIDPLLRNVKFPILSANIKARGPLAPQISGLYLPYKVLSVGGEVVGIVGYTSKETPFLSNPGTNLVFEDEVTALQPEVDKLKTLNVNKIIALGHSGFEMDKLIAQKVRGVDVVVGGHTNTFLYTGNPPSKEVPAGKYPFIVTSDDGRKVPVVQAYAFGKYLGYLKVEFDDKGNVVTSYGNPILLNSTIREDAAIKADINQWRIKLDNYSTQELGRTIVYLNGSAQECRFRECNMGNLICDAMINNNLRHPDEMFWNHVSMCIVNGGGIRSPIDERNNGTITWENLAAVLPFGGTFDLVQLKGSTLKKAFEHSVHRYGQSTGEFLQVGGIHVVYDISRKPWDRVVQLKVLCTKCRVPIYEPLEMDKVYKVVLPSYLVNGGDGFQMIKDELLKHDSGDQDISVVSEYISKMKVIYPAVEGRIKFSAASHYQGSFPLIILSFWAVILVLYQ

[5] = molecular target: P2Y purinoceptor 12 (Homo sapiens) (UniProt Q9H244); experiment: Effect on human P2Y12 expressed in […] cells assessed as beta arrestin recruitment at 10 uM by beta-arrestin assay; type: functional, cell-based; conditions: CHO-K1
Chain of P2Y purinoceptor 12 (Homo sapiens) (Q9H244 whole entry): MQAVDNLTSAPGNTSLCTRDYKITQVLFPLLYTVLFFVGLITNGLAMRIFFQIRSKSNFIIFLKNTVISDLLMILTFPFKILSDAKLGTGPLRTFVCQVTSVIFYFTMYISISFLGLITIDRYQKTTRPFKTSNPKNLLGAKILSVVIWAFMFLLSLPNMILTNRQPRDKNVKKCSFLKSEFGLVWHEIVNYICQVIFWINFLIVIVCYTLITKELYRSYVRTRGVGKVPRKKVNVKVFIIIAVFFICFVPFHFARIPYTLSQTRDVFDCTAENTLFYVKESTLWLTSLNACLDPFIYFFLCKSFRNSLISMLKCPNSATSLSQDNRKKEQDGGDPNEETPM

[6] = molecular target: T4, Ectonucleoside triphosphate diphosphohydrolase 8 (Homo sapiens) (UniProt Q5MY95); experiment: Inhibition of human NTPDase 8 expressed in […] cells using ATP as substrate at 50 uM incubated for 5 mins followed by substrate addition and measured after 30 mins by capillary electrophoresis method; type: cell-based
T4 sequence (whole entry): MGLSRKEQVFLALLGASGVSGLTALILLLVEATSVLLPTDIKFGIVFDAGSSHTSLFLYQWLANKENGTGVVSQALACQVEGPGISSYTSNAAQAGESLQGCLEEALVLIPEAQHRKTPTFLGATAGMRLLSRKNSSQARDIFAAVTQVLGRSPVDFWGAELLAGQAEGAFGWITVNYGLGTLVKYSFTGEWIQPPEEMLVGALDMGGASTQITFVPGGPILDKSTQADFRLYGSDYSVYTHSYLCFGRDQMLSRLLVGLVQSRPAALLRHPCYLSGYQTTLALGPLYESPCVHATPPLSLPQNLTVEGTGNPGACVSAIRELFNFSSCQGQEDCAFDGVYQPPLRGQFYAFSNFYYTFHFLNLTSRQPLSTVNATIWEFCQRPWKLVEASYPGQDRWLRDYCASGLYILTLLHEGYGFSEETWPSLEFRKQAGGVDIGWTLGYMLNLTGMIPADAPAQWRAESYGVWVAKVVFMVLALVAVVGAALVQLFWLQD

[7] = Metabolic stability in human liver microsomes assessed as intrinsic clearance measured for 60 mins; type: ADME, Microsome; conditions: read-out: CLH
How it was run: (§3)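 Stability of the probe tested by incubation with human liver microsomes. Intrinsic clearance expressed per mg microsomal protein; half-life derived from the clearance.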

[8] = molecular target: T5, Ectonucleoside triphosphate diphosphohydrolase 3 (Homo sapiens) (UniProt O75355); experiment: Inhibition of human NTPDase 3 expressed in […] cells using ATP as substrate at 50 uM incubated for 5 mins followed by substrate addition and measured after 30 mins by capillary electrophoresis method; type: cell-based
T5 sequence (whole entry): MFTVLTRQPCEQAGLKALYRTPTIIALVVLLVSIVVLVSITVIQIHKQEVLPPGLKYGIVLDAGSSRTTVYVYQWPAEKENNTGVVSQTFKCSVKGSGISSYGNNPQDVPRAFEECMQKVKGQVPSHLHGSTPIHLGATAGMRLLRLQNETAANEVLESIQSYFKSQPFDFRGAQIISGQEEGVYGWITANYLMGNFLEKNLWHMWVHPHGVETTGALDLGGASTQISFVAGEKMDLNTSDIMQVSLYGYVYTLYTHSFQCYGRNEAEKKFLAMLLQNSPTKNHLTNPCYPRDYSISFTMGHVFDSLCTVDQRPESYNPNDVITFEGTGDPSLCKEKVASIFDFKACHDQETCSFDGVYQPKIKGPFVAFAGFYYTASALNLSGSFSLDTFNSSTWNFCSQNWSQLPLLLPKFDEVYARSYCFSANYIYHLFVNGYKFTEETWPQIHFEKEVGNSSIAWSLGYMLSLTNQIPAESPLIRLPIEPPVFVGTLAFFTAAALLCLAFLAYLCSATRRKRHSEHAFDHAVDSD

[9] = Selectivity index, ratio of Ki for rat C-terminal His-tagged CD73 expressed in Sf9 cells to Ki for recombinant human C-terminal His-tagged CD73 (27 to 549 residues) expressed in Sf9 cells
How it was run: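 Ki values were measured in a radiometric assay with [3H]AMP substrate against rat and human recombinant soluble CD73 expressed in Sf9 insect cells. Residual [3H]AMP was precipitated with lanthanum chloride and removed by filtration, and [3H]adenosine was quantified by liquid scintillation counting. Ki came from full-curve IC50 via Cheng–Prusoff, 3 separate experiments. The ratio is rat Ki over human Ki.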

[10] = molecular target: T6, Ectonucleoside triphosphate diphosphohydrolase 1 (Homo sapiens) (UniProt P49961); experiment: Inhibition of human NTPDase 1 expressed in […] cells using ATP as substrate at 50 uM incubated for 5 mins followed by substrate addition and measured after 30 mins by capillary electrophoresis method; type: cell-based
T6 sequence (whole entry): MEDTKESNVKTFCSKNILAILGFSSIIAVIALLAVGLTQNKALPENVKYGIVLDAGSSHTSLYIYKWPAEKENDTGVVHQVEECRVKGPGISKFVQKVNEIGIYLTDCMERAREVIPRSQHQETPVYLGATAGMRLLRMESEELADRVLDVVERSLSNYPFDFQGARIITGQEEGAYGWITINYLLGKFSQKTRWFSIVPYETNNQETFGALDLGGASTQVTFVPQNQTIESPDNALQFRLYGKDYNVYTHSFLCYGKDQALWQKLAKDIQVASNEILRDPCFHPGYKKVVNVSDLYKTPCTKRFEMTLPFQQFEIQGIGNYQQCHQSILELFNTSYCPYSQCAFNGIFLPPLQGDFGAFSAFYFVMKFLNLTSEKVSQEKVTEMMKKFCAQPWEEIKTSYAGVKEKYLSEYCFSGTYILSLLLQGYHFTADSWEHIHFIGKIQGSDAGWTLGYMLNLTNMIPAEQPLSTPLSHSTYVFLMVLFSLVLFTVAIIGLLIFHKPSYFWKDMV

[11] = Metabolic stability in human liver microsomes assessed as half life measured for 60 mins; type: ADME, Microsome; how it was run: as §3
[12] = molecular target: T7, Ectonucleoside triphosphate diphosphohydrolase 2 (Homo sapiens) (UniProt Q9Y5L3); experiment: Inhibition of human NTPDase 2 expressed in […] cells using ATP as substrate at 50 uM incubated for 5 mins followed by substrate addition and measured after 30 mins by capillary electrophoresis method; type: cell-based
T7 sequence (whole entry): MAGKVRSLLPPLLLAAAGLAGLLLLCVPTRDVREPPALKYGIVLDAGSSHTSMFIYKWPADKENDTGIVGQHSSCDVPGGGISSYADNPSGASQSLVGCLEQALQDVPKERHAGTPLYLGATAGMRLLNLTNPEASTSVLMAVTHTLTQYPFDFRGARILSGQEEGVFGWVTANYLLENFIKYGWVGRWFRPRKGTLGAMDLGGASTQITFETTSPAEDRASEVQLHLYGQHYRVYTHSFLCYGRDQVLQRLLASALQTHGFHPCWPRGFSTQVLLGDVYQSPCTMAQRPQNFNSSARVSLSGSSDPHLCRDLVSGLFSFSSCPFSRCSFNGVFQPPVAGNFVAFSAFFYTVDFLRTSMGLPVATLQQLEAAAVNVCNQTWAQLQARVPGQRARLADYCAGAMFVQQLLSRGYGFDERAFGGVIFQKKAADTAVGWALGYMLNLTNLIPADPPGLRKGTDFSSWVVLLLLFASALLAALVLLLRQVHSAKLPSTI

5'-nucleotidase [13] = molecular target: T1, 5'-nucleotidase; experiment: Inhibition of CD73 in human MDA-MB-231 cells using [2,8-3H]-AMP as substrate incubated for 25 mins by scintillation counting method; type: cell-based; how it was run: as §2

| Structure (SMILES) | Activity (MDA-MB-231) | Activity (A549) | Activity (Retina) | inhibition (5'-nucleotidase [1]) | Ki (5'-nucleotidase [2]) | inhibition [3] | Ki (5'-nucleotidase [4]) | Activity [5] | inhibition [6] | microsomal CLint [7] | inhibition [8] | Ratio Ki [9] | inhibition [10] | half-life [11] | inhibition [12] | Ki (5'-nucleotidase [13]) |
| --- | --- | --- | --- | --- | --- | --- | --- | --- | --- | --- | --- | --- | --- | --- | --- | --- |
| O=C(NCCOCCOCCNC(=O)c1ccc2c(c1)C1(OC2=O)c2ccc(O)cc2Oc2cc(O)ccc21)c1ccc(CNc2ncnc3c2ncn3[C@@H]2O[C@H](COP(=O)(O)CP(=O)(O)O)[C@@H](O)[C@H]2O)cc1 | Non-Toxic | Non-Toxic | Non-Toxic | Active | 12.6 nM | Active |  |  |  |  |  |  |  |  |  |  |
| O=C(NCCCCCCNC(=O)c1ccc2c(c1)C1(OC2=O)c2ccc(O)cc2Oc2cc(O)ccc21)c1ccc(CNc2ncnc3c2ncn3[C@@H]2O[C@H](COP(=O)(O)CP(=O)(O)O)[C@@H](O)[C@H]2O)cc1 | Non-Toxic | Non-Toxic | Non-Toxic | Active | 2.98 nM | Active | 26 nM | inactive | inactive | 12 µL/min/mg | inactive | 8 | inactive | 1.93 h | inactive | 4.59 nM |
